Assay results taken from ChEMBL document CHEMBL4038305, “Benzoxaborole Antimalarial Agents. Part 5. Lead Optimization of Novel Amide Pyrazinyloxy Benzoxaboroles and Identification of a Preclinical Candidate” (J Med Chem, 2017).

test system: Plasmodium berghei; test: Antimalarial activity against Plasmodium berghei infected in Swiss Webster mouse assessed as mouse survival rate at 1.1 mg/kg administered once daily via oral gavage for 4 consecutive days beginning 1 hr after infection measured on day 4 post infection relative to control; assay type: functional
How it was run: (§1)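 Mice given an intraperitoneal injection of P. berghei-infected erythrocytes taken from a previously infected animal. Oral dosing once daily for 4 consecutive days, starting 1 h after infection. Vehicle: polyethylene glycol 300/propylene glycol/water (weight ratio 55/25/20). Percent survival recorded daily from day 4 to day 20. Chloroquine 30 mg/kg and vehicle-only groups served as controls.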

SMILES	survival at 1.1 mg/kg
Cc1c(Oc2cnc(C(=O)N3CC(O)(C(C)C)C3)cn2)ccc2c1B(O)OC2	100%

test system: Plasmodium berghei; test: Antimalarial activity against Plasmodium berghei infected in Swiss Webster mouse assessed as mouse survival rate at 200 mg/kg administered once daily via oral gavage for 4 consecutive days beginning 1 hr after infection measured on day 5 post infection relative to control; assay type: functional
How it was run: (§2)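 P. berghei-infected erythrocytes taken from a previously infected mouse were injected intraperitoneally. Oral dosing, once daily for 4 consecutive days, began 1 h after infection, in polyethylene glycol 300/propylene glycol/water (55/25/20 by weight). Chloroquine at 30 mg/kg was the positive control, with a vehicle-only group. Percent survival was recorded daily from day 4 to day 20.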

SMILES	survival at 200 mg/kg
CCCC1(O)CN(C(=O)c2cnc(Oc3ccc4c(c3C)B(O)OC4)cn2)C1	100%
CCC1(O)CN(C(=O)c2cnc(Oc3ccc4c(c3C)B(O)OC4)cn2)C1	100%
Cc1c(Oc2cnc(C(=O)N3CC(O)(C(C)C)C3)cn2)ccc2c1B(O)OC2	100%

test system: Plasmodium berghei; test: Antimalarial activity against Plasmodium berghei infected in Swiss Webster mouse assessed as mouse survival rate at 1.1 mg/kg administered once daily via oral gavage for 4 consecutive days beginning 1 hr after infection measured on day 5 post infection relative to control; assay type: functional; how it was run: as §1

SMILES	survival at 1.1 mg/kg
Cc1c(Oc2cnc(C(=O)N3CC(O)(C(C)C)C3)cn2)ccc2c1B(O)OC2	100%

test system: Plasmodium berghei; test: Antimalarial activity against Plasmodium berghei infected in Swiss Webster mouse assessed as mouse survival rate at 200 mg/kg administered once daily via oral gavage for 4 consecutive days beginning 1 hr after infection measured on day 6 post infection relative to control; assay type: functional; how it was run: as §2

SMILES	survival at 200 mg/kg
CCCC1(O)CN(C(=O)c2cnc(Oc3ccc4c(c3C)B(O)OC4)cn2)C1	100%
CCC1(O)CN(C(=O)c2cnc(Oc3ccc4c(c3C)B(O)OC4)cn2)C1	100%
Cc1c(Oc2cnc(C(=O)N3CC(O)(C(C)C)C3)cn2)ccc2c1B(O)OC2	100%

test system: Plasmodium berghei; test: Antimalarial activity against Plasmodium berghei infected in Swiss Webster mouse assessed as mouse survival rate at 1.1 mg/kg administered once daily via oral gavage for 4 consecutive days beginning 1 hr after infection measured on day 6 post infection relative to control; assay type: functional; how it was run: as §1

SMILES	survival at 1.1 mg/kg
Cc1c(Oc2cnc(C(=O)N3CC(O)(C(C)C)C3)cn2)ccc2c1B(O)OC2	100%

test system: Plasmodium berghei; test: Antimalarial activity against Plasmodium berghei infected in Swiss Webster mouse assessed as mouse survival rate at 200 mg/kg administered once daily via oral gavage for 4 consecutive days beginning 1 hr after infection measured on day 7 post infection relative to control; assay type: functional; how it was run: as §2

SMILES	survival at 200 mg/kg
CCCC1(O)CN(C(=O)c2cnc(Oc3ccc4c(c3C)B(O)OC4)cn2)C1	100%
CCC1(O)CN(C(=O)c2cnc(Oc3ccc4c(c3C)B(O)OC4)cn2)C1	100%
Cc1c(Oc2cnc(C(=O)N3CC(O)(C(C)C)C3)cn2)ccc2c1B(O)OC2	100%

test system: Plasmodium berghei; test: Antimalarial activity against Plasmodium berghei infected in Swiss Webster mouse assessed as mouse survival rate at 1.1 mg/kg administered once daily via oral gavage for 4 consecutive days beginning 1 hr after infection measured on day 7 post infection relative to control; assay type: functional; how it was run: as §1

SMILES	survival at 1.1 mg/kg
Cc1c(Oc2cnc(C(=O)N3CC(O)(C(C)C)C3)cn2)ccc2c1B(O)OC2	0%

test system: Plasmodium berghei; test: Antimalarial activity against Plasmodium berghei infected in Swiss Webster mouse assessed as mouse survival rate at 200 mg/kg administered once daily via oral gavage for 4 consecutive days beginning 1 hr after infection measured on day 8 post infection relative to control; assay type: functional; how it was run: as §2

SMILES	survival at 200 mg/kg
CCCC1(O)CN(C(=O)c2cnc(Oc3ccc4c(c3C)B(O)OC4)cn2)C1	100%
CCC1(O)CN(C(=O)c2cnc(Oc3ccc4c(c3C)B(O)OC4)cn2)C1	100%
Cc1c(Oc2cnc(C(=O)N3CC(O)(C(C)C)C3)cn2)ccc2c1B(O)OC2	100%

test system: Plasmodium berghei; test: Antimalarial activity against Plasmodium berghei infected in Swiss Webster mouse assessed as mouse survival rate at 200 mg/kg administered once daily via oral gavage for 4 consecutive days beginning 1 hr after infection measured on day 9 post infection relative to control; assay type: functional; how it was run: as §2

SMILES	survival at 200 mg/kg
CCCC1(O)CN(C(=O)c2cnc(Oc3ccc4c(c3C)B(O)OC4)cn2)C1	100%
CCC1(O)CN(C(=O)c2cnc(Oc3ccc4c(c3C)B(O)OC4)cn2)C1	100%
Cc1c(Oc2cnc(C(=O)N3CC(O)(C(C)C)C3)cn2)ccc2c1B(O)OC2	100%

test system: Plasmodium berghei; test: Antimalarial activity against Plasmodium berghei infected in Swiss Webster mouse assessed as mouse survival rate at 200 mg/kg administered once daily via oral gavage for 4 consecutive days beginning 1 hr after infection measured on day 10 post infection relative to control; assay type: functional; how it was run: as §2

SMILES	survival at 200 mg/kg
CCCC1(O)CN(C(=O)c2cnc(Oc3ccc4c(c3C)B(O)OC4)cn2)C1	100%
CCC1(O)CN(C(=O)c2cnc(Oc3ccc4c(c3C)B(O)OC4)cn2)C1	100%
Cc1c(Oc2cnc(C(=O)N3CC(O)(C(C)C)C3)cn2)ccc2c1B(O)OC2	100%

test system: Plasmodium berghei; test: Antimalarial activity against Plasmodium berghei infected in Swiss Webster mouse assessed as mouse survival rate at 200 mg/kg administered once daily via oral gavage for 4 consecutive days beginning 1 hr after infection measured on day 11 post infection relative to control; assay type: functional; how it was run: as §2

SMILES	survival at 200 mg/kg
CCCC1(O)CN(C(=O)c2cnc(Oc3ccc4c(c3C)B(O)OC4)cn2)C1	100%
CCC1(O)CN(C(=O)c2cnc(Oc3ccc4c(c3C)B(O)OC4)cn2)C1	100%
Cc1c(Oc2cnc(C(=O)N3CC(O)(C(C)C)C3)cn2)ccc2c1B(O)OC2	100%

test system: Plasmodium berghei; test: Antimalarial activity against Plasmodium berghei infected in Swiss Webster mouse assessed as mouse survival rate at 200 mg/kg administered once daily via oral gavage for 4 consecutive days beginning 1 hr after infection measured on day 12 post infection relative to control; assay type: functional; how it was run: as §2

SMILES	survival at 200 mg/kg
CCCC1(O)CN(C(=O)c2cnc(Oc3ccc4c(c3C)B(O)OC4)cn2)C1	100%
CCC1(O)CN(C(=O)c2cnc(Oc3ccc4c(c3C)B(O)OC4)cn2)C1	100%
Cc1c(Oc2cnc(C(=O)N3CC(O)(C(C)C)C3)cn2)ccc2c1B(O)OC2	100%

test system: Plasmodium berghei; test: Antimalarial activity against Plasmodium berghei infected in Swiss Webster mouse assessed as mouse survival rate at 200 mg/kg administered once daily via oral gavage for 4 consecutive days beginning 1 hr after infection measured on day 13 post infection relative to control; assay type: functional; how it was run: as §2

SMILES	survival at 200 mg/kg
CCCC1(O)CN(C(=O)c2cnc(Oc3ccc4c(c3C)B(O)OC4)cn2)C1	100%
CCC1(O)CN(C(=O)c2cnc(Oc3ccc4c(c3C)B(O)OC4)cn2)C1	100%
Cc1c(Oc2cnc(C(=O)N3CC(O)(C(C)C)C3)cn2)ccc2c1B(O)OC2	100%

test system: Plasmodium berghei; test: Antimalarial activity against Plasmodium berghei infected in Swiss Webster mouse assessed as mouse survival rate at 200 mg/kg administered once daily via oral gavage for 4 consecutive days beginning 1 hr after infection measured on day 14 post infection relative to control; assay type: functional; how it was run: as §2

SMILES	survival at 200 mg/kg
CCCC1(O)CN(C(=O)c2cnc(Oc3ccc4c(c3C)B(O)OC4)cn2)C1	100%
CCC1(O)CN(C(=O)c2cnc(Oc3ccc4c(c3C)B(O)OC4)cn2)C1	100%
Cc1c(Oc2cnc(C(=O)N3CC(O)(C(C)C)C3)cn2)ccc2c1B(O)OC2	100%

test system: Plasmodium berghei; test: Antimalarial activity against Plasmodium berghei infected in Swiss Webster mouse assessed as mouse survival rate at 200 mg/kg administered once daily via oral gavage for 4 consecutive days beginning 1 hr after infection measured on day 15 post infection relative to control; assay type: functional; how it was run: as §2

SMILES	survival at 200 mg/kg
CCCC1(O)CN(C(=O)c2cnc(Oc3ccc4c(c3C)B(O)OC4)cn2)C1	100%
CCC1(O)CN(C(=O)c2cnc(Oc3ccc4c(c3C)B(O)OC4)cn2)C1	100%
Cc1c(Oc2cnc(C(=O)N3CC(O)(C(C)C)C3)cn2)ccc2c1B(O)OC2	100%

test system: Plasmodium berghei; test: Antimalarial activity against Plasmodium berghei infected in Swiss Webster mouse assessed as mouse survival rate at 100 mg/kg administered once daily via oral gavage for 4 consecutive days beginning 1 hr after infection measured on day 15 post infection relative to control; assay type: functional; how it was run: as §1

SMILES	survival at 100 mg/kg
CCCC1(O)CN(C(=O)c2cnc(Oc3ccc4c(c3C)B(O)OC4)cn2)C1	80%
Cc1c(Oc2cnc(C(=O)N3CC(O)(C(C)C)C3)cn2)ccc2c1B(O)OC2	100%

test system: Plasmodium berghei; test: Antimalarial activity against Plasmodium berghei infected in Swiss Webster mouse assessed as mouse survival rate at 200 mg/kg administered once daily via oral gavage for 4 consecutive days beginning 1 hr after infection measured from day 16 to day 19 post infection relative to control; assay type: functional; how it was run: as §2

SMILES	survival at 200 mg/kg
CCC1(O)CN(C(=O)c2cnc(Oc3ccc4c(c3C)B(O)OC4)cn2)C1	80%
Cc1c(Oc2cnc(C(=O)N3CC(O)(C(C)C)C3)cn2)ccc2c1B(O)OC2	100%

test system: Plasmodium berghei; test: Antimalarial activity against Plasmodium berghei infected in Swiss Webster mouse assessed as mouse survival rate at 100 mg/kg administered once daily via oral gavage for 4 consecutive days beginning 1 hr after infection measured on day 17 post infection relative to control; assay type: functional; how it was run: as §1

SMILES	survival at 100 mg/kg
Cc1c(Oc2cnc(C(=O)N3CC(O)(C(C)C)C3)cn2)ccc2c1B(O)OC2	100%

test system: Plasmodium berghei; test: Antimalarial activity against Plasmodium berghei infected in Swiss Webster mouse assessed as mouse survival rate at 100 mg/kg administered once daily via oral gavage for 4 consecutive days beginning 1 hr after infection measured from day 16 to day 19 post infection relative to control; assay type: functional; how it was run: as §1

SMILES	survival at 100 mg/kg
CCCC1(O)CN(C(=O)c2cnc(Oc3ccc4c(c3C)B(O)OC4)cn2)C1	20%

test system: Plasmodium berghei; test: Antimalarial activity against Plasmodium berghei infected in Swiss Webster mouse assessed as mouse survival rate at 200 mg/kg administered once daily via oral gavage for 4 consecutive days beginning 1 hr after infection measured on day 20 post infection relative to control; assay type: functional; how it was run: as §2

SMILES	survival at 200 mg/kg
CCCC1(O)CN(C(=O)c2cnc(Oc3ccc4c(c3C)B(O)OC4)cn2)C1	0%
CCC1(O)CN(C(=O)c2cnc(Oc3ccc4c(c3C)B(O)OC4)cn2)C1	80%
Cc1c(Oc2cnc(C(=O)N3CC(O)(C(C)C)C3)cn2)ccc2c1B(O)OC2	100%

test system: Plasmodium berghei; test: Antimalarial activity against Plasmodium berghei infected in Swiss Webster mouse assessed as mouse survival rate at 100 mg/kg administered once daily via oral gavage for 4 consecutive days beginning 1 hr after infection measured on day 20 post infection relative to control; assay type: functional; how it was run: as §1

SMILES	survival at 100 mg/kg
CCCC1(O)CN(C(=O)c2cnc(Oc3ccc4c(c3C)B(O)OC4)cn2)C1	0%
Cc1c(Oc2cnc(C(=O)N3CC(O)(C(C)C)C3)cn2)ccc2c1B(O)OC2	80%

test system: Plasmodium falciparum; test: Antimalarial activity against Plasmodium falciparum 3D7 0087/N9 infected in NOD/SCID IL2R gamma null mouse assessed as compound concentration in whole blood require to reduce parasitemia in peripheral blood administered once daily via oral gavage for 4 consecutive days measured on day 7 post infection; assay type: functional

SMILES	AUCED90
CCC1(O)CN(C(=O)c2cnc(Oc3ccc4c(c3C)B(O)OC4)cn2)C1	1.6 µg.hr/ml/day
